Experimental data reported in ChEMBL document CHEMBL4033652, “Design, synthesis, and pharmacological evaluation of 4-azolyl-benzamide derivatives as novel GPR52 agonists” (Bioorg Med Chem, 2017).
pEC50: −log10 of the molar value. Activity calls are given as the source filed them. The rule behind the calls is not given here.

Experiments:
[1] = target: T1, G-protein coupled receptor 52 (Homo sapiens, UniProt Q9Y2T5); assay: Agonist activity at human GPR52 expressed in CHO cells assessed as increase in cAMP level after 30 mins by AlphaScreen assay; format: functional, cell-based
T1 sequence (Q9Y2T5 whole entry): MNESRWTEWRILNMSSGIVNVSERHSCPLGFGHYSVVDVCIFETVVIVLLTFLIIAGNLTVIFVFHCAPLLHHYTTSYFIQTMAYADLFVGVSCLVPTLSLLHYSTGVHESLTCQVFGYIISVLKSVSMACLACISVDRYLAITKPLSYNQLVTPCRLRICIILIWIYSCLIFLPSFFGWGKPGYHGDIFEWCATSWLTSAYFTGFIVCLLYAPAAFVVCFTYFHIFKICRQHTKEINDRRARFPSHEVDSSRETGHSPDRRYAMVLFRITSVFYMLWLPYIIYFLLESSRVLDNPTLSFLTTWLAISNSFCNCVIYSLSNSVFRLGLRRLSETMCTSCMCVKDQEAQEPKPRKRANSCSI
Summary of the method: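 CHO cells stably expressing human GPR52 (10,000/well) exposed to compound at various concentrations, 30 min, 37°C, in HBSS with 5 mM HEPES pH 7.6, 0.5% BSA, 100 µM IBMX and 100 µM Ro20-1724. AlphaScreen acceptor/donor beads added overnight at room temperature. Response expressed relative to a reference benzofuran agonist (100%). EC50 from mean curves, n = 2–4, 95% CI.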

[2] = target: T1, G-protein coupled receptor 52; assay: Agonist activity at human GPR52 expressed in CHO cells assessed as increase in cAMP level after 30 mins by AlphaScreen assay relative to (N-(2-hydroxyethyl)-3-(2-(3-(trifluoromethyl)benzyl)-1-benzofuran-4-yl)benzamide); format: functional, cell-based
Summary of the method: (§1)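 CHO cells stably expressing human GPR52, 10,000 cells per well, exposed to compound 30 min at 37°C in HBSS with 5 mM HEPES pH 7.6, 0.5% BSA, 100 µM IBMX and 100 µM Ro20-1724. cAMP measured by AlphaScreen with acceptor and biotinylated donor beads after overnight room-temperature incubation. Emax set relative to the reference benzofuran benzamide (100%). EC50 taken from mean curves, n = 2–4, with 95% CI.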

[3] = Oral bioavailability in Sprague-Dawley rat at 1 mg/kg administered as cassette dose by LC-MS/MS analysis; format: ADME, organism-based; settings: in vivo
Summary of the method: (§2)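 Cassette dosing in non-fasted male SD rats (n = 3): i.v. 0.1 mg/kg or p.o. 1 mg/kg. Plasma prepared from blood, deproteinized, centrifuged, supernatant measured by LC/MS/MS. AUC taken over 0–8 h.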

[4] = AUC (0 to 8 hrs) in Sprague-Dawley rat at 1 mg/kg, po administered as cassette dose by LC-MS/MS analysis; format: ADME, organism-based; set-up: time < 8 hr, dose 1 mg/kg, route oral; settings: in vivo; summary of the method: as §2
[5] = Total clearance in Sprague-Dawley rat at 0.1 mg/kg, iv or 1 mg/kg, po administered as cassette dose by LC/MS/MS analysis; format: ADME, organism-based; settings: in vivo; summary of the method: as §2
[6] = Ratio of AUC (0 to 24 hrs) in ICR mouse brain to plasma at 10 mg/kg, po; format: ADME, organism-based; settings: brain and plasma, read-out: Ratio AUC
[7] = Metabolic stability in human liver microsomes at 1 uM after 15 to 30 mins in presence of NADPH by LC/MS/MS analysis; format: ADME, microsome; settings: read-out: Stability
Summary of the method: (§3)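 Human, rat or mouse liver microsomes (0.2 mg/mL protein) incubated with test compound at 1 µmol/L in 50 mmol/L phosphate buffer pH 7.4. Reaction started with an NADPH-generating system, run 15 and 30 min at 37°C, stopped with acetonitrile. Duplicates. Parent compound loss measured by LC/MS/MS.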

[8] = Metabolic stability in rat liver microsomes at 1 uM after 15 to 30 mins in presence of NADPH by LC/MS/MS analysis; format: ADME, microsome; settings: read-out: Stability; summary of the method: as §3
[9] = Metabolic stability in mouse liver microsomes at 1 uM after 15 to 30 mins in presence of NADPH by LC/MS/MS analysis; format: ADME, microsome; settings: read-out: Stability; summary of the method: as §3
[10] = Cmax in ICR mouse plasma at 10 mg/kg, po by LC/MS/MS analysis; format: ADME, organism-based; set-up: dose 10 mg/kg, route oral
Summary of the method: (§4)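 Male ICR mice dosed orally at 10 or 30 mg/kg as a suspension in 0.5% methylcellulose. Blood and brain taken at 0.25, 0.5, 1, 2, 4, 8 and 24 h, n = 3 per time point. Plasma separated; brain homogenized in saline. Samples mixed with acetonitrile, centrifuged, supernatant quantified by LC/MS/MS.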

[11] = Cmax in ICR mouse brain at 10 mg/kg, po by LC/MS/MS analysis; format: ADME, organism-based; set-up: dose 10 mg/kg, route oral; summary of the method: as §4
[12] = Cmax in ICR mouse plasma at 30 mg/kg, po by LC/MS/MS analysis; format: ADME, organism-based; set-up: dose 30 mg/kg, route oral; summary of the method: as §4
[13] = Cmax in ICR mouse brain at 30 mg/kg, po by LC/MS/MS analysis; format: ADME, organism-based; set-up: dose 30 mg/kg, route oral; summary of the method: as §4
[14] = Tmax in ICR mouse plasma at 10 mg/kg, po by LC/MS/MS analysis; format: ADME, organism-based; summary of the method: as §4
[15] = Tmax in ICR mouse brain at 10 mg/kg, po by LC/MS/MS analysis; format: ADME, organism-based; summary of the method: as §4
[16] = Tmax in ICR mouse plasma at 30 mg/kg, po by LC/MS/MS analysis; format: ADME, organism-based; summary of the method: as §4
[17] = Tmax in ICR mouse brain at 30 mg/kg, po by LC/MS/MS analysis; format: ADME, organism-based; summary of the method: as §4
[18] = AUC (0 to 24 hrs) in ICR mouse plasma at 10 mg/kg, po by LC/MS/MS analysis; format: ADME, organism-based; set-up: time < 24 hr, dose 10 mg/kg, route oral; summary of the method: as §4
[19] = test system: Brain; assay: AUC (0 to 24 hrs) in ICR mouse brain at 10 mg/kg, po by LC/MS/MS analysis; format: ADME, organism-based; set-up: time < 24 hr, dose 10 mg/kg, route oral; settings: in vivo; summary of the method: as §4
[20] = AUC (0 to 24 hrs) in ICR mouse plasma at 30 mg/kg, po by LC/MS/MS analysis; format: ADME, organism-based; set-up: time < 24 hr, dose 30 mg/kg, route oral; summary of the method: as §4
[21] = test system: Brain; assay: AUC (0 to 24 hrs) in ICR mouse brain at 30 mg/kg, po by LC/MS/MS analysis; format: ADME, organism-based; set-up: time < 24 hr, dose 30 mg/kg, route oral; settings: in vivo; summary of the method: as §4
[22] = Ratio of AUC (0 to 24 hrs) in ICR mouse brain to plasma at 30 mg/kg, po; format: ADME, organism-based; settings: brain and plasma, read-out: Ratio AUC
[23] = MRT in ICR mouse plasma at 10 mg/kg, po by LC/MS/MS analysis; format: ADME, organism-based; summary of the method: as §4
[24] = MRT in ICR mouse brain at 10 mg/kg, po by LC/MS/MS analysis; format: ADME, organism-based; summary of the method: as §4
[25] = MRT in ICR mouse plasma at 30 mg/kg, po by LC/MS/MS analysis; format: ADME, organism-based; summary of the method: as §4
[26] = MRT in ICR mouse brain at 30 mg/kg, po by LC/MS/MS analysis; format: ADME, organism-based; summary of the method: as §4
[27] = Protein binding in ICR mouse plasma at 1 uM after 24 hrs by LC/MS/MS based equilibrium dailysis method; format: ADME, cell-free; settings: read-out: PPB (converted)
Summary of the method: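 Plasma from male ICR mice spiked with compound at a final 1 µmol/L. Equilibrium dialysis (MWCO 6–8 kDa) against PBS for 24 h at room temperature. Both sides quantified by LC-MS/MS; bound fraction calculated from the plasma and PBS concentrations.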

[28] = target: D(1A) dopamine receptor (Homo sapiens) (UniProt P21728); assay: Inhibition of dopamine D1 receptor (unknown origin) at 10 uM
D(1A) dopamine receptor (Homo sapiens), sequence (P21728 whole entry): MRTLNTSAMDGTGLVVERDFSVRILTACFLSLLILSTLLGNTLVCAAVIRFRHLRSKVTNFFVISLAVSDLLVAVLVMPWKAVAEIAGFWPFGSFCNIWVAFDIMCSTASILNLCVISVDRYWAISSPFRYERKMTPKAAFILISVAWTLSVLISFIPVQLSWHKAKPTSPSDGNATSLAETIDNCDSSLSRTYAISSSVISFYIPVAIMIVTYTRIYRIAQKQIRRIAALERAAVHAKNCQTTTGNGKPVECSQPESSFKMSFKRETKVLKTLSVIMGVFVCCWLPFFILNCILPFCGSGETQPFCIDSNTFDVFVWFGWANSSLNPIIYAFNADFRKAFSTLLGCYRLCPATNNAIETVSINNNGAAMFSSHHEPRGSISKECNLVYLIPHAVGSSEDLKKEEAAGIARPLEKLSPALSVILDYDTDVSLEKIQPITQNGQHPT

[29] = target: dopamine D2L receptor (Homo sapiens, UniProt P14416); assay: Inhibition of dopamine D2L receptor (unknown origin) at 10 uM
dopamine D2L receptor, sequence (P14416 whole entry): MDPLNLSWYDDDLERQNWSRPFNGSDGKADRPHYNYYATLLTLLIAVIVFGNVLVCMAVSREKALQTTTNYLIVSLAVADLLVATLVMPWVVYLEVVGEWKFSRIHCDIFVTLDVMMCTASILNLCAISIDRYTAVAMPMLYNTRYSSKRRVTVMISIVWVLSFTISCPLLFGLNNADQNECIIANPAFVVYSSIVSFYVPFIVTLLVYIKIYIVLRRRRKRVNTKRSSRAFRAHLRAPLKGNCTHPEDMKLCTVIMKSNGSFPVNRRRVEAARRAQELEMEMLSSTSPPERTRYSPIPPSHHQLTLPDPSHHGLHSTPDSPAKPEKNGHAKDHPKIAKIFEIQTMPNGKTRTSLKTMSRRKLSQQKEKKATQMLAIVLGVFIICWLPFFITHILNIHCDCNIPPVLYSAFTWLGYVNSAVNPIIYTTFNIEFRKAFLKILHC

[30] = target: 5-hydroxytryptamine receptor 2A (Homo sapiens) (UniProt P28223); assay: Inhibition of 5-HT2 receptor (unknown origin) at 10 uM
5-hydroxytryptamine receptor 2A (Homo sapiens), sequence (P28223 whole entry): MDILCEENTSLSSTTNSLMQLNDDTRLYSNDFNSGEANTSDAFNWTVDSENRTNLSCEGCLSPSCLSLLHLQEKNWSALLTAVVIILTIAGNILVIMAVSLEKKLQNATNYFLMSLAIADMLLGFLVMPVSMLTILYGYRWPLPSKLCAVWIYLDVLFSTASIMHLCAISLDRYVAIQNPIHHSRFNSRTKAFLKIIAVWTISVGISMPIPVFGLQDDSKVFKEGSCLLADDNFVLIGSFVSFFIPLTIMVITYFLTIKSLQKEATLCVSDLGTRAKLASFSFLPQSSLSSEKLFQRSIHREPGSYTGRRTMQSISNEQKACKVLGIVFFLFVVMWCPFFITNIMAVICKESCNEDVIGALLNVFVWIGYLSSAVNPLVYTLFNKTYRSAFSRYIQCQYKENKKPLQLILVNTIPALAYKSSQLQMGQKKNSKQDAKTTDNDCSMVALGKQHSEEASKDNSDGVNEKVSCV

[31] = organism: Homo sapiens; assay: Inhibition of AMPA receptor (unknown origin) at 10 uM
[32] = target: Glutamate [NMDA] receptor (Homo sapiens) (UniProt Q05586+Q12879+Q13224+O15399+O60391+Q14957+Q8TCU5); assay: Inhibition of NMDA receptor (unknown origin) at 10 uM
[33] = test system: Mus musculus; assay: Anti-psychotic activity in ICR mouse assessed as inhibition of methamphetamine-induced hyperlocomotion at 10 mg/kg, po pretreated for 60 mins followed by methamphetamine administration measured after 150 mins; format: functional, organism-based
Summary of the method: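 Male ICR mice aged 7–8 weeks, housed singly in activity-monitor cages and habituated 60 min. Compound given p.o. (1–30 mg/kg range tested). Methamphetamine 2 mg/kg s.c. given 60 min later. Activity counts recorded for 150 min after compound dosing. Mean ± SEM, t-test and Williams test.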

[34] = target: G-protein coupled receptor 52 (Mus musculus, UniProt P0C5J4); assay: Agonist activity at mouse GPR52
G-protein coupled receptor 52 (Mus musculus, UniProt P0C5J4), sequence (P0C5J4 whole entry): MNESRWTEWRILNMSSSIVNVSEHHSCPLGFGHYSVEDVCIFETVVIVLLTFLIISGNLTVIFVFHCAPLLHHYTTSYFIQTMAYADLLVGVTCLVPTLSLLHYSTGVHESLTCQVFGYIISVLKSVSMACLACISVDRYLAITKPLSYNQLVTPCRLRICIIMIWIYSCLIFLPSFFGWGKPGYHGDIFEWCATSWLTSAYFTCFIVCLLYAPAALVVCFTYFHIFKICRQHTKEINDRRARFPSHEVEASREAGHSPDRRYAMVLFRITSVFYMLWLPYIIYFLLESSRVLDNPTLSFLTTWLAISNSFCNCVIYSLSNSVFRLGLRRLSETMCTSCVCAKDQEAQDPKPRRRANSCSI

[35] = target: G-protein coupled receptor 52 (Mus musculus) (UniProt P0C5J4); assay: Agonist activity at mouse GPR52 relative to (N-(2-hydroxyethyl)-3-(2-(3-(trifluoromethyl)benzyl)-1-benzofuran-4-yl)benzamide)
G-protein coupled receptor 52 (Mus musculus), sequence (P0C5J4 whole entry): as above

[36] = test system: Mus musculus; assay: Toxicity in ICR mouse model of methamphetamine-induced hyperlocomotion assessed as cataleptogenic effect at 10 mg/kg, po; format: organism-based; settings: in vivo
[37] = target: T1, G-protein coupled receptor 52; assay: Agonist activity at human GPR52 expressed in CHO cells assessed as increase in cAMP level at 1 uM after 30 mins by AlphaScreen assay relative to (N-(2-hydroxyethyl)-3-(2-(3-(trifluoromethyl)benzyl)-1-benzofuran-4-yl)benzamide); format: functional, cell-based; summary of the method: as §1

SMILES: Cc1cc(C(N)=O)ccc1-c1sc(Cc2cccc(C(F)(F)F)c2)nc1C
- pEC50 [1]: 5.85
- Emax [2]: 87%

SMILES: Cc1nc(Cc2cccc(C(F)(F)F)c2)sc1-c1ccc(C(N)=O)cc1
- pEC50 [1]: 6.66
- Emax [2]: 93%

SMILES: Cc1cc(-c2cc(Cc3cc(F)cc(C(F)(F)F)c3)nn2C)ccc1C(N)=O
- pEC50 [1]: 7.64
- Emax [2]: 123%
- bioavailability [3]: 30.5%
- AUC(0-t) at 8 h [4]: 155 ng·h/mL
- clearance [5]: 32.9 mL/min/kg

SMILES: COc1cc(-c2sc(Cc3cccc(C(F)(F)F)c3)nc2C)ccc1C(N)=O
- pEC50 [1]: 6.77
- Emax [2]: 88%

SMILES: Cc1cc(-n2nc(Cc3cc(F)cc(C(F)(F)F)c3)nc2C)ccc1C(N)=O [TP-024]
- Kp [6]: 1.53
- pEC50 [1]: 7.12
- Emax [2]: 122%
- bioavailability [3]: 53.8%
- AUC(0-t) at 8 h [4]: 384 ng·h/mL
- clearance [5]: 23.5 mL/min/kg
- microsomal CLint at 1 µM [7]: 17 µL/min/mg
- microsomal CLint at 1 µM [8]: 9 µL/min/mg
- microsomal CLint at 1 µM [9]: 24 µL/min/mg
- Cmax [10]: 688 ng/mL
- Cmax [11]: 1020 ng/g
- Cmax [12]: 1210 ng/mL
- Cmax [13]: 2330 ng/g
- Tmax [14]: 0.5 h
- Tmax [15]: 0.5 h
- Tmax [16]: 1 h
- Tmax [17]: 1 h
- AUC(0-t) at 24 h [18]: 2430 ng·h/mL
- AUC [19]: 3.731 µg·h/g
- AUC(0-t) at 24 h [20]: 6200 ng·h/mL
- AUC [21]: 10.414 µg·h/g
- Kp [22]: 1.68
- MRT [23]: 2.29 h
- MRT [24]: 2.06 h
- MRT [25]: 3.54 h
- MRT [26]: 3.25 h
- fraction unbound at 24 h, 1 µM [27]: 0.199
- inhibition [28]: < 50%
- inhibition at 10 µM [29]: < 50%
- inhibition [30]: < 50%
- inhibition [31]: < 50%
- inhibition [32]: < 50%
- inhibition [33]: Active
- pEC50 [34]: 7.15
- Emax [35]: 114%
- Activity [36]: Non-Toxic

SMILES: CCc1cc(-c2sc(Cc3cccc(C(F)(F)F)c3)nc2C)ccc1C(N)=O
- pEC50 [1]: 7.08
- Emax [2]: 84%

SMILES: COc1cccc(Cc2nc(C)c(-c3ccc(C(N)=O)c(C)c3)s2)c1
- pEC50 [1]: 6.80
- Emax [2]: 85%

SMILES: Cc1nc(Cc2cccc(C(F)(F)F)c2)sc1-c1ccc(C(N)=O)c(C(C)C)c1
- pEC50 [1]: 6.43
- Emax [2]: 63%

SMILES: Cc1cc(-c2sc(Cc3ccccc3Cl)nc2C)ccc1C(N)=O
- pEC50 [1]: 5.41
- Emax [2]: 51%

SMILES: Cc1cc(-c2sc(Cc3cccc(N(C)C)c3)nc2C)ccc1C(N)=O
- pEC50 [1]: 6.16
- Emax [2]: 101%

SMILES: Cc1nc(Cc2cccc(C(F)(F)F)c2)sc1-c1ccc(C(N)=O)nc1 [TP-024n]
- pEC50 [1]: < 6.00
- Emax [37]: 11%
